Screening results (PubChem)
MrgX1 PAM = allosterically activates human MrgX1 receptor signaling | MrgX1-HEK293, Fluo-4 calcium flux, FDSS; active compounds read high | actives 0.63% (n = 310,000) | B-score at 10 µM | Q96LB2;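 active = plate-corrected calcium response at least 3 library SD above typical, normal starting fluorescence, not activating the receptor alone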;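 note: compound read alongside a low EC10 to EC30 dose of BAM8-22 agonist; peak minus trough fluorescence over baseline measured at the second addition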
Target sequence (Q96LB2 whole entry, looked up): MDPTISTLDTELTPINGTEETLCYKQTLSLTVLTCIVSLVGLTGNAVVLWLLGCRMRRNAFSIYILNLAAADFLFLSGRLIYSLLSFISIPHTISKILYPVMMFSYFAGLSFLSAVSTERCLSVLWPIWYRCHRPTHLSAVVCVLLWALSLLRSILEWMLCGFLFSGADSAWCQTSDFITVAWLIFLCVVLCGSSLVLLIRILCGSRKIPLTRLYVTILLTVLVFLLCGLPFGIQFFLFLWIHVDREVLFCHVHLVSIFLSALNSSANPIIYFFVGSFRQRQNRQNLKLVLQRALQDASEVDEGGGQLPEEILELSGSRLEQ
RGS4 block = inhibitors of human RGS4. P49798. HEK293 M3R/RGS4 inducible, Fluo-4 calcium flux; active compounds read high; triggered by carbachol at its EC20. B-score at 10 µM. actives 0.45% (n = 310,000). AID 463165;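 active = B-score, a plate-corrected calcium signal, over three deviations above library mean, with baseline fluorescence within five deviations of library mean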;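 note: RGS4 expression induced by doxycycline in cells with stable M3 receptor; B-score is computed from the integrated fluorescence ratio over baseline after carbachol; higher B-score means a larger calcium signal and so more RGS4 inhibition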
Target sequence (P49798 whole entry, looked up): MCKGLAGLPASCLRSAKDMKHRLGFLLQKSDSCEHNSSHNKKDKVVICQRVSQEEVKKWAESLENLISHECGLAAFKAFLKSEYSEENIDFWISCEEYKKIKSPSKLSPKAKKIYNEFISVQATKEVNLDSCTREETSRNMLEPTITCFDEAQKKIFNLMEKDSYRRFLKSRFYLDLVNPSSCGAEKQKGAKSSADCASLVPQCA
MrgX1 antag = blocks BAM8-22 activation of human MrgX1 receptor; Q96LB2; MRGX1-HEK293 calcium flux, Fluo-4, BAM8-22 antagonism; active compounds read low; B-score at 10 µM; actives 1.3% (n = 310,000); AID 588676;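 active = calcium-response B-score plate-corrected more than 3 library SD below zero, starting fluorescence within 5 deviations, no agonist response on first addition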;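 note: peak minus trough fluorescence over baseline after final BAM8-22 challenge near maximal dose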
MrgX1 agonist = activates human MrgX1 receptor signaling; actives 0.44% (n = 310,000); B-score at 10 µM; AID 588627; MrgX1-HEK293 cells, Fluo-4 calcium fluorescence, agonist mode; active compounds read high;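 active = calcium response B-score plate-corrected fluorescence ratio at least 3 library SD, with starting fluorescence B-score inside 5 SD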
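Test system: HEK293 cells stably expressing human MrgX1 receptor; Input: fifteen thousand cells per well; Dosing: compound delivered in addition one of three; Schedule: overnight seeding, then 1 h dark dye loading; Technique: Fluo-4 NW calcium fluorescence; Measure: B-scored fluorescence response ratio; Controls: positive and negative controls per plate.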
RGS4 act = RGS4 potentiation or activation; HEK293 M3R/inducible RGS4, carbachol calcium flux Fluo4; active compounds read low; B-score at 10 µM; actives 0.92% (n = 310,000);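 active = B-score of the integrated calcium signal more than 4 SD below the library mean, with starting fluorescence not abnormally high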;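 note: negative B-score means reduced calcium response which marks RGS4 activation or potentiation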
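test system = HEK293 cells with stable M3R and inducible RGS4 | schedule = recording 10 s baseline at 1 Hz, 100 s post-agonist | technique = Fluo4-AM (2 µM) calcium-flux fluorescence, kinetic read | measure = Agonist-evoked peak-minus-minimum fluorescence over baseline, integrated ratio, B score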
RGS4 block valid = RGS4 inhibitor validation. HEK293 M3R/RGS4, carbachol calcium Fluo-4 fluorescence; carbachol added at its EC20; 0 = buffer wells, 100 = carbachol control. shares compounds with RGS4 block. actives 65% (n = 1,700). calcium response, % at 10 µM;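 active = duplicate-averaged calcium response above the buffer-only control mean plus 5 SD of those controls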;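 note: integrated fluorescence ratio F max minus min over baseline F0; higher response in RGS4-induced cells means RGS4 inhibition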
M3R Ca ctr = checks RGS4 inhibitor effects in non-induced HEK293 M3R cells. AID 493000. carbachol calcium Fluo-4; submaximal (EC20) carbachol stimulus; buffer wells 0%, carbachol control wells 100%. actives 20% (n = 1,900). activity (percent), % at 10 µM. shares compounds with RGS4 block; call rule not given here;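 note: RGS4 induction absent so cells express M3R without RGS4; higher means more calcium signal and flags a non-specific hit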
RGS4 inh ctr2 = second counter-screen for RGS4 inhibitors: non-induced cells without carbachol; shares compounds with RGS4 block; HEK293 M3R/RGS4 non-induced, Fluo-4 calcium, no carbachol; normalised: buffer wells 0%, carbachol wells 100%; calcium response (agonist-mode artifact), % at 10 µM; actives 22% (n = 1,900);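 active = duplicate-averaged calcium rise in uninduced cells above buffer wells' mean plus 5 SD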
Of the large screens only hits and unclear results are named; the others gave an inactive call (follow-up assays come after a bar, where shown). Compounds with a hit are over-represented: about 3.5% of the library has one in this group of screens.

COc1ccc(NC(=O)COc2cccc3c2CCN(C)C3=O)c(OC)c1	none
CCC(=O)NC(c1cccc([N+](=O)[O-])c1)c1c(OC(C)=O)ccc2ccccc12 (stereo not drawn)	none
O=c1cc(-c2ccc(Cl)cc2)nc(N2CCN(c3ccccc3)CC2)[nH]1	RGS4 block 9.7 | RGS4 block valid inactive | M3R Ca ctr 32% | RGS4 inh ctr2 inactive
CCCS(=O)(=O)c1c(S(=O)(=O)CCC)c2cnccn2c1C(=O)c1ccc(CC)cc1	none
CC(=O)NC(CC(=O)O)c1ccccc1 (stereo not drawn)	none
Cn1cccc1CC(=O)N/N=C/c1ccc(C(C)(C)C)cc1	none
CC(C)NC(=O)/C(C#N)=C/c1ccc(N(C)C)o1	none
Oc1ccc(-c2nc(-c3ccc(O)c(O)c3)cs2)cc1	none | RGS4 block valid inactive | M3R Ca ctr inactive | RGS4 inh ctr2 inactive
O=C(CCN1CCOCC1)c1ccc(Cl)cc1	RGS4 block 12 | RGS4 block valid 17% | M3R Ca ctr 56% | RGS4 inh ctr2 25%
Cn1c(SCC(=O)Nc2ccc3c(c2)oc2ccccc23)nnc1-c1ccccc1	RGS4 block 5.1 | RGS4 block valid 7.5% | M3R Ca ctr inactive | RGS4 inh ctr2 inactive
CCN(CC)c1ccc(N2C(=O)/C(=C\c3cccnc3)SC2=S)cc1	RGS4 block 7.3 | RGS4 block valid inactive | M3R Ca ctr inactive | RGS4 inh ctr2 inactive
O=C(N/N=C/c1ccccc1Cl)c1ccncc1	none
O=C(Nc1cccc(Cl)c1N1CCOCC1)c1cccnc1Cl	none
Cc1csc(N/N=C/c2ccccc2F)n1	none
COC(=O)c1c(NC(=O)c2ccco2)sc(C(=O)Nc2ccc(F)cc2)c1C	none
COc1cccc(OC)c1OCCCNC1CCCC1	none
CC(=O)N1CCN(C2c3cccc4cccc(c34)C2NS(=O)(=O)c2ccccc2)CC1 (stereo not drawn)	none
CC(=O)c1cccc(NC(=O)CSc2ncc(C(=O)Nc3ccccc3)c(=O)n2C)c1	none | M3R Ca ctr 39% | RGS4 inh ctr2 inactive
Cc1ccc(S(=O)(=O)N2CCCC2CNC(=O)c2ccc(F)c(F)c2)cc1 (stereo not drawn)	none
CNC(=S)N1CCN(C(=O)C2CCCO2)CC1 (stereo not drawn)	RGS4 block 4.7 | RGS4 block valid inactive | M3R Ca ctr inactive | RGS4 inh ctr2 inactive
CCN1C(=NCC(C)C)N[C@@H](c2cccc(F)c2)C(C(=O)OC)=C1C	none
CCCCn1c(=O)[nH]c(=O)c2c1nc(CN1C(=O)c3ccccc3S1(=O)=O)n2CCC	none
COc1cccc(N2CC(C(=O)Nc3nnc(SCCC4OCCO4)s3)CC2=O)c1 (stereo not drawn)	none
CCOC(=O)C1CCCN(C(=O)CS(=O)(=O)Cc2ccccc2)C1 (stereo not drawn)	none
Cc1ccc(NC(=O)C2=C(c3ccccc3)S(=O)(=O)CCS2(=O)=O)cc1	RGS4 block 15 | RGS4 block valid 28% | M3R Ca ctr inactive | RGS4 inh ctr2 16%
Clc1ccc(-c2ccc(C=Nc3ccc(N4CCOCC4)cc3)o2)c(Cl)c1	RGS4 block 5.4 | RGS4 block valid inactive | M3R Ca ctr inactive | RGS4 inh ctr2 16%
CCOC(=O)C1=C(C)Nc2nc(=S)[nH]n2C1c1ccc(Cl)cc1 (stereo not drawn)	RGS4 block 9.2 (no result: MrgX1 PAM, MrgX1 antag, MrgX1 agonist) | RGS4 block valid 14% | M3R Ca ctr 35% | RGS4 inh ctr2 18%
Cn1c(=O)c(=O)n(C)c2cc(N3CCOCC3)c(NS(=O)(=O)c3ccc(F)c(Cl)c3)cc21	none
Cc1cc(=O)oc2c3c(cc(OCC(=O)N[C@@H](CC(C)C)C(=O)O)c12)OC(C)(C)CC3	none | RGS4 block valid inactive | M3R Ca ctr inactive | RGS4 inh ctr2 inactive
CCOC(=O)C1=C(c2ccccc2)NC(N)=NC1c1ccc(OCc2ccc(Cl)cc2)c(OC)c1 (stereo not drawn)	RGS4 block 8.9 | RGS4 block valid 32% | M3R Ca ctr inactive | RGS4 inh ctr2 34%
COc1ccc(C(=O)/C(=C/O)N=Nc2ccc(F)cc2)cc1	RGS4 block 6.8 | RGS4 block valid 56% | M3R Ca ctr 128% | RGS4 inh ctr2 inactive
CC(=O)Nc1cc(Cl)c(N=Cc2ccc(O)cc2O)cc1Cl	RGS4 block 8.1 | RGS4 block valid 16% | M3R Ca ctr 29% | RGS4 inh ctr2 inactive
Cc1cccc(N2C(=O)/C(=C\c3ccc(C(=O)O)cc3)c3ccccc3C2=O)c1	RGS4 block 10 | RGS4 block valid 38% | M3R Ca ctr inactive | RGS4 inh ctr2 inactive
Cn1c(=O)c(=O)n(C)c2cc(S(=O)(=O)N3CCCC3C(=O)Nc3ccc(F)cc3)ccc21 (stereo not drawn)	none
CC(C)NC(=S)NNc1nc2ccccc2s1	none
CC(C)(C)C1CCc2nc(NC(=O)Cc3cn4ccsc4n3)sc2C1 (stereo not drawn)	RGS4 block 7.1 | RGS4 block valid 16% | M3R Ca ctr inactive | RGS4 inh ctr2 inactive
Cc1[nH]c2ccccc2c1C(=O)NS(=O)(=O)Nc1ccc(Cl)cc1	none
NC(=O)c1cc[n+](Cc2ccccc2Cl)cc1	none
O=C(CC1C(=O)NCCN1Cc1cccc(F)c1F)NCCCC1CCCC1 (stereo not drawn)	none
CN(C)c1ccc(C(C[N+](=O)[O-])c2c(N)n(C)c(=O)n(C)c2=O)c(F)c1C#N (stereo not drawn)	RGS4 block 22, MrgX1 agonist 31 | RGS4 block valid 62% | M3R Ca ctr inactive | RGS4 inh ctr2 inactive
CCOC(=O)c1sc(=S)n(-c2ccccc2)c1N(C(C)=O)C(C)=O	RGS4 block 4.9 | RGS4 block valid inactive | M3R Ca ctr inactive | RGS4 inh ctr2 inactive
COc1cc(C(c2nnnn2C2CCCC2)N2CCN(C(=O)c3ccco3)CC2)cc(OC)c1OC (stereo not drawn)	none
COc1ccc(C2=NN(CN3C(=O)C(=O)c4ccccc43)C(c3ccc(OC)cc3)C2)cc1 (stereo not drawn)	none | M3R Ca ctr 35% | RGS4 inh ctr2 inactive
Cc1ccc(NC(=O)c2ccc([N+](=O)[O-])o2)c(C)c1	none
Cc1ccc(S(=O)(=O)N2CCCCC2C)cc1[N+](=O)[O-] (stereo not drawn)	none
Cc1cc(C)n(CC(O)Cn2c3ccc(Br)cc3c3cc(Br)ccc32)c(=O)n1 (stereo not drawn)	RGS4 block 7.8 | RGS4 block valid 27% | M3R Ca ctr inactive | RGS4 inh ctr2 inactive
COc1ccc(C(=O)NC2CCCc3ccccc32)cc1S(=O)(=O)N1CCOCC1 (stereo not drawn)	none
CCNc1nc(N2CCCC2)nc(N2CCCC2)n1	none
